In ChEMBL document CHEMBL1145062, “Conformationally defined retinoic acid analogues. 5. Large-scale synthesis and mammary cancer chemopreventive activity for (2E,4E,6Z,8E)-8-(3',4'-dihydro-1'(2'H)-naphthalen-1'-ylidene)-3,7-dimethyl-2,4,6-octatrienoic acid (9cUAB30)” (2003):

How the values were obtained:
Rattus norvegicus [1] = test: Anti cancer activity of compound was measured by final body weight(g) of rat in 200 mg/kg diet after MNU intravenous injection; assay type: functional
Procedure, shortened: (§1)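 Female rats housed five per cage on 4% Teklad rodent diet; single intravenous MNU via jugular vein at 50 days of age. Retinoid mixed into diet (Patterson–Kelly liquid–solid blender; stability checked by HPLC) and fed continuously from 53 days of age; n = 20 per group; diet-only MNU control group. Weighed weekly; body weight and liver, uterus, ovary weights (g per 100 g body weight) taken at study end.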

Rattus norvegicus [2] = test: Anti cancer activity of compound was measured by weight of ovaries in gram per 100 g body weight of rat in 200 mg/kg diet after MNU intravenous injection; assay type: functional, Female gonad; procedure, shortened: as §1
Rattus norvegicus [3] = test: Anti cancer activity of compound was measured by weight of ovaries in gram per 100 g body weight of rat in 100 mg/kg diet after MNU intravenous injection; assay type: functional, Female gonad; procedure, shortened: as §1
Rattus norvegicus [4] = test: Anti cancer activity of compound was measured by final body weight(g) of rat in 100 mg/kg diet after MNU intravenous injection; assay type: functional; procedure, shortened: as §1
Rattus norvegicus [5] = test: Anti cancer activity of compound was measured by weight of liver in gram per 100 g body weight of rat in 200 mg/kg diet after MNU intravenous injection; assay type: functional; procedure, shortened: as §1
Rattus norvegicus [6] = test: Anti cancer activity of compound was measured by weight of uterus in gram per 100 g body weight of rat in 200 mg/kg diet after MNU intravenous injection; assay type: functional; procedure, shortened: as §1
Rattus norvegicus [7] = test: Anti cancer activity of compound was measured by weight of liver in gram per 100 g body weight of rat in 100 mg/kg diet after MNU intravenous injection; assay type: functional; procedure, shortened: as §1
Rattus norvegicus [8] = test: Anti cancer activity of compound was measured by weight of uterus in gram per 100 g body weight of rat in 100 mg/kg diet after MNU intravenous injection; assay type: functional; procedure, shortened: as §1

Which Body weight (Rattus norvegicus [1]) does the source give for `CC(=C\C=C\C(C)=C\C(=O)O)/C=C1\CCCc2ccccc21` here?
Its Body weight is 272 g.

What about the Organ weight (Rattus norvegicus [2]) of the same compound?
The Organ weight was 0.052 g.

And the Organ weight (Rattus norvegicus [3])?
The Organ weight was 0.046 g.

What about the Body weight (Rattus norvegicus [4]) of the same compound?
Its Body weight is 271 g.

What about the Organ weight (Rattus norvegicus [5]) of the same compound?
The Organ weight was 3.11 g.

And the Organ weight (Rattus norvegicus [6])?
The Organ weight was 0.21 g.

What about the Organ weight (Rattus norvegicus [7]) of the same compound?
The Organ weight was 2.96 g.

And the Organ weight (Rattus norvegicus [8])?
Its Organ weight is 0.16 g.
